Assay results: ChEMBL document CHEMBL4229560, “Increasing C-Terminal Hydrophobicity Improves the Cell Permeability and Antiproliferative Activity of PACE4 Inhibitors against Prostate Cancer Cell Lines” (J Med Chem, 2018)
Where a SMILES comes first, the peptide text is derived from it. [ ]: non-standard residue; d: D form. The star is where a group is joined. NH(4-amidinobenzyl) = N=C(N)c1ccc(CN*)cc1

Key:
[1] = Half life in human plasma by ion chromatogram-based analysis; format: ADME, cell-free
Procedure, shortened: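 Peptide at 50 µM was incubated at 37 °C in human serum from male AB plasma. At each time point, plasma was precipitated with MeOH containing Fmoc-Leu-OH internal standard, centrifuged and filtered. Samples were analysed by UPLC-MS. The peptide/standard ratio of total ion chromatogram peak area was expressed relative to 0 h.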

LNCaP [2] = assay: Antiproliferative activity against human LNCAP cells after 72 hrs by MTT assay; format: functional, cell-based
Procedure, shortened: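 MTT assay run 72 h. Seeding was ~1500 cells/well for DU145 and ~2500 cells/well for LNCaP, in RPMI 1640 with 5% FBS (DU145) or 10% FBS (LNCaP). Medium was changed after 24 h, then inhibitor added at 1–300 µM or 1–150 µM. MTT was added at 1 g/L final for 4 h and formazan dissolved in 2-propanol/HCl. Readings were relative to vehicle (water, 0.1% DMSO). IC50 was from at least two independent experiments.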

LNCaP [3] = assay: Antitumor activity against human LNCAP cells xenografted in nu mouse assessed as reduction in serum prostate-specific antigen levels at 2 mg/kg/day, iv administered at 24 hr intervals; format: functional; parameters: scale not given: the % may be the effect or the level left
[4] = Acute toxicity in iv dosed CD1 mouse measured within 5 mins post dose; format: organism-based; details: in vivo
Procedure, shortened: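 Healthy CD1 mice received a single intravenous dose, given at various dose levels, to locate the toxicity threshold as a maximum tolerated dose (MTD).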

LNCaP [5] = assay: Antitumor activity against human LNCAP cells xenografted in nu mouse assessed as reduction in tumor volume at 2 mg/kg/day, iv administered at 24 hr intervals; format: functional; parameters: scale not given: the % may be the effect or the level left
Homo sapiens = species on record: Homo sapiens; assay: Selectivity ratio of Ki for recombinant human furin to Ki for recombinant human PACE4
Procedure, shortened: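 Ki values came from human recombinant enzymes expressed in S2 insect cells. Furin was assayed in 100 mM HEPES pH 7.5, 1 mM CaCl2, 1 mM β-mercaptoethanol and 1.8 g/L BSA. PACE4 was assayed in 20 mM Bis-Tris pH 6.5, 1 mM CaCl2 and 1.8 g/L BSA. Substrate was pERTKR-AMC at 100 µM, with inhibitor at 0–10 µM. Fluorescence (ex 370/em 460 nm) was read for 1 h, and Ki derived by Cheng-Prusoff.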

Q: For `CC(=O)N[C@H](CC(C)C)C(=O)N[C@@H](CC(C)C)C(=O)N[C@@H](CC(C)C)C(=O)N[C@@H](CC(C)C)C(=O)N[C@@H](CCCNC(=N)N)C(=O)N[C@H](C(=O)N[C@@H](CCCCN)C(=O)NCc1ccc(C(=N)N)cc1)C(C)C` (Ac-[dL]LLLRVK-{NH(4-amidinobenzyl)}), which half-life [1] is on record?
A: Its half-life is 1.7 h.

Q: What about the IC50 (LNCaP [2]) of the same compound?
A: The IC50 was 45 µM.

Q: What about the Activity (LNCaP [3]) of the same compound?
A: Its Activity is 47%.

Q: What about the MTD at 5 min [4] of the same compound?
A: The MTD at 5 min was 10 mg/kg.

Q: And the Activity (LNCaP [5])?
A: Its Activity is 60%.

Q: And the Ratio Ki (Homo sapiens)?
A: Its Ratio Ki is 2.
